Source: ChEMBL document CHEMBL1157027, “The identification of 8,9-dimethoxy-5-(2-aminoalkoxy-pyridin-3-yl)-benzo[c][2,7]naphthyridin-4-ylamines as potent inhibitors of 3-phosphoinositide-dependent kinase-1 (PDK-1)” (Eur J Med Chem, 2010)

Assays:
[1] = target: RAC-alpha serine/threonine-protein kinase (Homo sapiens, UniProt P31749); test: Inhibition of AKT
[2] = target: Ribosomal protein S6 kinase beta-1 (Homo sapiens, UniProt P23443); test: Inhibition of p70S6K
[3] = Inhibition of PKA
Method in brief: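 PKA activity was measured with the Z'-LYTE kinase assay, run per the manufacturer's protocol at 100 uM ATP. IC50 values are given in nM.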

[4] = target: T1, 3-phosphoinositide-dependent protein kinase 1 (Homo sapiens, UniProt O15530); test: Inhibition of human GST-tagged-PDK1 expressed in HEK293 cells; type: cell-based
T1 sequence (O15530 whole entry): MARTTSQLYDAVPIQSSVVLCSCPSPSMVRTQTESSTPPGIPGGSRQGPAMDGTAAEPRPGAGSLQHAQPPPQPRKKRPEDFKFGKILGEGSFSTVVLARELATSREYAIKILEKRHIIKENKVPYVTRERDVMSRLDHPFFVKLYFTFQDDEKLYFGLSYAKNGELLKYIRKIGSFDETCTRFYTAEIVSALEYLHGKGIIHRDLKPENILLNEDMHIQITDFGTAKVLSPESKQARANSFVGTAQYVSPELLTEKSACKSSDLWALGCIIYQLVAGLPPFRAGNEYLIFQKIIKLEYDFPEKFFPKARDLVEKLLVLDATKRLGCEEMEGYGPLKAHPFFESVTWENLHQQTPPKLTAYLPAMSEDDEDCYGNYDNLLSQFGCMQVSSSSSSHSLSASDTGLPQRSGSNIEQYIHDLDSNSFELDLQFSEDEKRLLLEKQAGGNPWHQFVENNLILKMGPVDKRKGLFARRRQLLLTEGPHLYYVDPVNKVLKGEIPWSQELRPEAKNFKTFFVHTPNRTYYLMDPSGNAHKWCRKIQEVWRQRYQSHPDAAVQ

Sequence of Ribosomal protein S6 kinase beta-1 (P23443 whole entry): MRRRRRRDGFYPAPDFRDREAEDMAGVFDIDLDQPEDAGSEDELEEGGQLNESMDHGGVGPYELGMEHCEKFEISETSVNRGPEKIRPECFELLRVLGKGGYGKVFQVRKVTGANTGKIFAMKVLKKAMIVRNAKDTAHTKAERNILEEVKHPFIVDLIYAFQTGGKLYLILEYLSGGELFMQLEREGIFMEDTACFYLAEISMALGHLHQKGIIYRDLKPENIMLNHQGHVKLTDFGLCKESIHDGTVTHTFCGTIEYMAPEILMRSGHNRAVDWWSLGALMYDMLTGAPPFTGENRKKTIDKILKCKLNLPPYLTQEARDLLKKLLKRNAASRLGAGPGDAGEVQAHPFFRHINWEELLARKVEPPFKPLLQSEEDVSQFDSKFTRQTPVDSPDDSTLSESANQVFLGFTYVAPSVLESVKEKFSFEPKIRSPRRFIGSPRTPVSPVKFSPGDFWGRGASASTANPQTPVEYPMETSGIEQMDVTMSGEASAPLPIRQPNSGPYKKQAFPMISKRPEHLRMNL
Sequence of RAC-alpha serine/threonine-protein kinase (P31749 whole entry): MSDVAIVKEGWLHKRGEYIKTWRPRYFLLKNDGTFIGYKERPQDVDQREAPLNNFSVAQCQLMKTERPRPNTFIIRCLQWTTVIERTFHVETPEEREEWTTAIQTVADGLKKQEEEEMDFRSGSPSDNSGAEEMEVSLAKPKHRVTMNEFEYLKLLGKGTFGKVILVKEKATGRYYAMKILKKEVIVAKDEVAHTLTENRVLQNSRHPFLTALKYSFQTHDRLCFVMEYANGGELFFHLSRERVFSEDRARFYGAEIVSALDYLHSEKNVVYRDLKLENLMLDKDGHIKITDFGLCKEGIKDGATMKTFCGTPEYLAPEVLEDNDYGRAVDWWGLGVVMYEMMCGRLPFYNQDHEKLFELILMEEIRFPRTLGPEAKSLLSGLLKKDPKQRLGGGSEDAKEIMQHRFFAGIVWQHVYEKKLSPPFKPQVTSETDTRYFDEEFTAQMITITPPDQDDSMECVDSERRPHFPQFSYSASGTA

IC50 [1] [µM] | IC50 [2] [µM] | IC50 [3] [µM] | IC50 [4] [µM] | Compound
0.318 | 0.072 | 0.045 | 0.003 | CC[C@@H](N)COc1cncc(-c2cc3c(cnc4cc(OC)c(OC)cc43)c(N)n2)c1
0.905 | 0.219 | 0.113 | 0.014 | COc1cc2ncc3c(N)nc(-c4cncc(OC[C@@H](N)CC(C)C)c4)cc3c2cc1OC
 |  | 0.086 | 0.003 | COc1cc2ncc3c(N)nc(-c4cncc(OC[C@@H](C)N)c4)cc3c2cc1OC
0.422 | 0.216 | 0.059 |  | CC[C@H](N)COc1cncc(-c2cc3c(cnc4cc(OC)c(OC)cc43)c(N)n2)c1
 |  | 0.123 |  | COc1cc2ncc3c(N)nc(-c4cncc(OC[C@H](C)N)c4)cc3c2cc1OC
0.402 | 0.08 | 0.066 |  | COc1cc2ncc3c(N)nc(-c4cncc(OCCN)c4)cc3c2cc1OC
1.39 | 0.443 | 0.385 | 0.018 | COc1cc2ncc3c(N)nc(-c4cncc(OC[C@H](N)CC(C)C)c4)cc3c2cc1OC

Continued, compound first:

Compound | IC50 [1] [µM] | IC50 [2] [µM] | IC50 [3] [µM] | IC50 [4] [µM]
COc1cc2ncc3c(N)nc(-c4cncc(OC[C@@H](N)Cc5cccc(C(F)(F)F)c5)c4)cc3c2cc1OC | 0.209 | 0.182 | 0.068 | 
COc1cc2ncc3c(N)nc(-c4cncc(OC[C@H](N)Cc5c[nH]c6ccccc56)c4)cc3c2cc1OC | 1.32 |  | 0.12 | 
COc1cc2ncc3c(N)nc(-c4cncc(OC[C@@H](N)Cc5ccncc5)c4)cc3c2cc1OC | 1.75 | 0.343 | 0.138 | 0.009
COc1cc2ncc3c(N)nc(-c4cncc(OC[C@@H](N)Cc5c[nH]c6ccccc56)c4)cc3c2cc1OC | 0.302 | 0.077 | 0.054 | 
COc1cc2ncc3c(N)nc(-c4cncc(OC[C@@H](N)Cc5cccc(Cl)c5)c4)cc3c2cc1OC | 0.078 |  | 0.018 | 
COc1cc2ncc3c(N)nc(-c4cncc(OC[C@H](N)Cc5ccc(F)cc5)c4)cc3c2cc1OC | 0.251 |  | 0.036 | 
COc1cc2ncc3c(N)nc(-c4cncc(OC[C@@H](N)Cc5ccc(F)cc5)c4)cc3c2cc1OC | 0.183 | 0.021 | 0.032 | 
COc1cc2ncc3c(N)nc(-c4cncc(OC[C@@H](N)Cc5ccccc5)c4)cc3c2cc1OC | 0.261 | 0.107 | 0.077 | 
COc1cc2ncc3c(N)nc(-c4cncc(OC[C@H](N)Cc5cccc(C(F)(F)F)c5)c4)cc3c2cc1OC |  |  | 0.142 | 
COc1cc2ncc3c(N)nc(-c4cncc(OC[C@@H](N)Cc5ccc(Cl)c(Cl)c5)c4)cc3c2cc1OC |  |  | 0.041 | 
COc1cc2ncc3c(N)nc(-c4cncc(OC[C@H](N)Cc5ccccc5)c4)cc3c2cc1OC | 0.259 |  | < 0.031 | 
COc1cc2ncc3c(N)nc(-c4cncc(OC[C@@H](N)Cc5ccccc5Cl)c4)cc3c2cc1OC | 0.793 |  | 0.079 | 
